The text below walks through data of ChEMBL document CHEMBL3526029, “Disposition and metabolism of GSK2251052 in humans: a novel boron-containing antibiotic” (Drug Metab Dispos, 2013).

Each structure is given as a SMILES string.

For one data set, the system named is Plasma. The data set can be described thus: Clearance in healthy human plasma assessed as radioactivity at 1500 mg, iv infusion for 1 hr as single dose. In kind it is ADME, organism-based. The following applies: in vivo. In outline: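 Six fasted healthy men received 1500 mg [14C]GSK2251052 as a 1-h i.v. infusion. Blood and plasma were sampled from predose to 336 h after infusion start. Radioactivity was counted by LSC; plasma below 870 ng eq/ml was reanalysed by accelerator MS, with predose background subtracted. Noncompartmental analysis used actual sampling times, linear-up/log-down trapezoids and CL = dose/AUC(0-∞).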

Data set [1] can be described thus: Drug recovery in healthy human urine at 1500 mg, iv infusion for 1 hr as single dose after 144 hrs. The format is ADME, organism-based. The following applies: read-out: Drug recovery.
The nature of data set [2]: Drug metabolism in human liver S9 fraction assessed as (S)-3-(3-(aminomethyl)-1-hydroxy-1,3-dihydrobenzo[c][1,2]oxaborol-7-yloxy)propanoicacid formation at 50 to 500 uM after 3 hrs by liquid scintillation counting in presence of NAD+. In kind it is ADME, subcellular. Conditions: s9, 3 h. In a few lines:
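[14C]GSK2251052 was incubated in triplicate for 1 or 3 h at 37°C with 4 mg/ml S9 (monkey liver, lung or kidney; human liver), liver cytosol or liver microsomes and 7.5 mM NAD+. Buffer was pyrophosphate at pH 7.4, 8.4 or 8.8. Controls lacked cofactor or enzyme. Reactions were quenched with acetonitrile, counted by LSC, and pooled for radio-HPLC.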

Turning to `Cl.N[14CH2][C@H]1OB(O)c2c(OCCCO)cccc21`, the CL in the data set on Plasma stood at 7.7 L/h. Besides, in data set [1], the dose excreted at 144 h was found to be 85.1%. Besides, the Drug metabolism entry in data set [2] was “metabolite_not_detected”.
